ChEMBL document CHEMBL1124868, “Synthesis and anti-HIV-1 activity of 2'-"up"-fluoro analogues of active anti-AIDS nucleosides 3'-azido-3'-deoxythymidine (AZT) and 2',3'-dideoxycytidine (DDC)” (J Med Chem, 1990)
Several values for one entry are separate records, joined by “and”; a condition that tells them apart may be missing. Equal entries are not always repeated.

Assays:
MT4 [1] = experiment: AntiHIV-1 activity measured in MT-4 cells at 5 to 6 different concentrations, using the P24 antigen enzyme-linked immunosorbent assay (ELISA).; assay type: functional, cell-based; settings: Homo sapiens
Procedure, shortened: (§1)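 MT4 cells infected with HIV-1 at 200 TCID50 per 10^6 cells, adsorbed 1 h at 37 °C, 5% CO2, washed, resuspended at 10^6 cells/3 mL. Compounds added immediately at five to six concentrations. After 5 days at 37 °C, cell-free supernatant assayed for P24 core antigen by ELISA kit or for RT activity. EC50 from median-effect plot analysis against untreated infected controls.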

[2] = Selectivity ratio to IC50 of HL60 cells and EC50, anti-HIV activity of MT-4 cells; assay type: functional, HL-60
Procedure, shortened: (§2)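 Selectivity ratio is the cytotoxic IC50 (MT4 or HL60 cells, […]) divided by the anti-HIV-1 EC50 from P24 ELISA or RT assay in infected MT4 cells.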

MT4 [3] = experiment: AntiHIV-1 activity measured in MT-4 cells at 5 to 6 different concentrations, using the reverse transcriptase (RT) assay; assay type: functional, cell-based; settings: Homo sapiens; procedure, shortened: as §1
[4] = Selectivity ratio to IC50 of MT4 cells and EC50, anti-HIV activity of MT-4 cells; assay type: functional; procedure, shortened: as §2
HL-60 = experiment: Cytotoxicity was tested in HL60 cells by the trypan blue exclusion assay.; assay type: functional, cell-based; settings: Homo sapiens
Procedure, shortened: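 HL60 cells exposed to at least five compound concentrations plus no-drug control, in duplicate in 96-well plates. Growth inhibition counted by trypan blue exclusion on a hemocytometer. IC50 derived by median-effect plot analysis.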

MT4 [5] = experiment: Cytotoxicity was tested in MT-4 cells by the XTT-microculture tetrazolium assay.; assay type: functional, cell-based; settings: Homo sapiens
Procedure, shortened: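 MT4 cells exposed in duplicate in 96-well plates to at least five concentrations for 4 days. PMS-XTT (0.075 mM PMS with 1 mg/mL XTT in serum-free medium) added, then 6 h at 37 °C before reading. IC50 derived by median-effect plot analysis.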

Structure (SMILES) | EC50 (MT4 [1]) [µM] | Selectivity ratio [2] | EC50 (MT4 [3]) [µM] | Selectivity ratio [4] | IC50 (HL-60) [µM] | IC50 (MT4 [5]) [µM]
Cc1cn([C@@H]2O[C@H](CO)[C@@H](N=[N+]=[N-])[C@H]2F)c(=O)[nH]c1=O | 168 | 2.62 and 4.27 | 103 | 1.26 and 2.06 | 440 | 
Nc1ccn([C@@H]2O[C@H](CO)C[C@@H]2F)c(=O)n1 | 2.66 | 266 and 278 | 2.54 | 328 and 343 | 707 | 1480
Nc1ccn([C@H]2CC[C@@H](CO)O2)c(=O)n1 [ZALCITABINE] | 0.236 | 424 and 417 | 0.24 | 1326 and 1304 | 100 | 
Cc1cn([C@H]2C[C@H](N=[N+]=[N-])[C@@H](CO)O2)c(=O)[nH]c1=O [ZIDOVUDINE] | 0.006 | 16000 and 21333 | 0.0045 | 8833 and 11778 | 96 | 
